Measurements reported in publication PMC11567926 (Current Research in Food Science, 2024).
Residues, ends and D or L forms follow the SMILES beside them.

Tests used:
[1] = tested on: Caco-2 cells; assay: Caco-2 cell viability, MTT colorimetric assay; assay type: cell-based, human; conditions: 8 mM peptide, 4 h
Method in brief: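 Caco-2 cells grown in DMEM with 10% FBS and 1% penicillin-streptomycin at 37 °C, 5% CO2. Seeded at 5 × 10^4 cells/well and incubated 24 h. Medium replaced with peptide at 0.5, 1, 2, 4 or 8 mM for 4 h, 6 replicates per sample. MTT solution (5 mg/mL) added for 4 h, formazan dissolved in DMSO with ~15 min shaking, OD read at 490 nm.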

[2] = target: T1, DPP-IV (Homo sapiens, UniProt P27487); assay: cell-based
T1 sequence (P27487 whole entry): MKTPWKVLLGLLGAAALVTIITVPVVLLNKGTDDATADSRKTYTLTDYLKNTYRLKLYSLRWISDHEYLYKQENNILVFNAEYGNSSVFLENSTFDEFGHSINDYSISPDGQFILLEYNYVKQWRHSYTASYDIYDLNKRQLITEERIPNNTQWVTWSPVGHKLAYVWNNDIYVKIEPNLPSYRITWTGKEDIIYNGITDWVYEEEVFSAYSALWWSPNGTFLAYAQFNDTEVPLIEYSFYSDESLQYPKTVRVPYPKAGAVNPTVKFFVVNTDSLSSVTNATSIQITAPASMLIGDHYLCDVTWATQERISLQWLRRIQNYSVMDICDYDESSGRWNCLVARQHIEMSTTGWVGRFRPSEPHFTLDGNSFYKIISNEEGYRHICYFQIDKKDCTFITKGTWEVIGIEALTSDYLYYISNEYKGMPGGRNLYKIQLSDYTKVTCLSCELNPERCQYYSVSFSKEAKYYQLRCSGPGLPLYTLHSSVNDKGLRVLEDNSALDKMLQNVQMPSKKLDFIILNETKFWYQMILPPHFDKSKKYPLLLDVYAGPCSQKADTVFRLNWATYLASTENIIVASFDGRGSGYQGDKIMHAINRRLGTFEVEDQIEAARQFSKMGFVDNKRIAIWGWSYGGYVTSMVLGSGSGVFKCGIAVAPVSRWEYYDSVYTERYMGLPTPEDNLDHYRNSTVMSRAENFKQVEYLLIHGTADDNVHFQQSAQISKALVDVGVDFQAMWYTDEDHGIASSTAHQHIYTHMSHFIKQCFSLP

[3] = target: T1, DPP-IV; assay: in vitro DPP-IV inhibitory activity; assay type: biochemical; conditions: synthesized peptides, in vitro enzyme assay
Method in brief: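 Human DPP-IV (0.1 U/mL) and Gly-Pro-p-nitroanilide (2 mmol/L) solutions made in 100 mmol/L Tris-HCl, pH 8.0. Substrate and sample preincubated 10 min at 37 °C under subdued light. Enzyme then added and incubated 1 h at 37 °C. Stopped with 1 mol/L sodium acetate, pH 4.0, and absorbance read at 405 nm. Inhibition calculated from sample, sample-blank, control and blank absorbances.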

[4] = tested on: Caco-2 cell monolayer; assay: Caco-2 cell monolayer transmembrane transport; assay type: in vitro ADME, human; conditions: 4 mM, 120 min
Method in brief: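 Caco-2 cells seeded at 2 × 10^5 cells/mL on the apical side of 0.4 μm-pore Transwells and cultured 21 days to a differentiated monolayer; TEER over 350 Ω cm2 required. Both sides washed twice and equilibrated 30 min in HBSS. Peptide added apically, HBSS basolaterally, 120 min in incubator. AP and BL liquids analysed by RP-HPLC (1 mL/min, 30 °C column, 220 nm).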

[5] = tested on: Caco-2 cells; conditions: 4 mM; ref Mu et al., 2024; cited from earlier work
[6] = tested on: glucose metabolism; conditions: 300 mg/kg, OGTT normal rats; ref Uenishi et al. (2012); cited from earlier work

## CC(C)[C@H](N)C(=O)N1CCC[C@H]1C(=O)N[C@@H](Cc1ccccc1)C(=O)N[C@@H](Cc1c[nH]c2ccccc12)C(=O)N[C@@H](C)C(=O)O [VPFWA] (H-VPFWA-OH; N-terminus and C-terminus assumed)
[1]
  survival rates of Caco-2 cells: 76.03 ± 1.08%
[2]
  IC50: 325 ± 8.4 µM
[3]
  IC50: 251 ± 12.8 µM
[4]; AP to BL
  passage through the Caco-2 cell monolayer: pass through the Caco-2 cell monolayer intact
[4]; RP-HPLC
  chromatographic peak in the BL-side samples: smallest peak

## LDATDMVALVG
[5]
  damage to cell viability of Caco-2 cells: least damage to cell viability

## LPQNIPPL
[6]
  glucose metabolism: improved glucose metabolism
  plasma insulin levels: significantly reduced plasma insulin levels

## SPVAEVPFLR
[5]
  damage to cell viability of Caco-2 cells: least damage to cell viability
